Results from different studies.
Compare with care: the assays were run in different laboratories.
Target: Serine/threonine-protein kinase STK11 (STK11, Homo sapiens, UniProt Q15831)
One construct used (Q15831 1-433): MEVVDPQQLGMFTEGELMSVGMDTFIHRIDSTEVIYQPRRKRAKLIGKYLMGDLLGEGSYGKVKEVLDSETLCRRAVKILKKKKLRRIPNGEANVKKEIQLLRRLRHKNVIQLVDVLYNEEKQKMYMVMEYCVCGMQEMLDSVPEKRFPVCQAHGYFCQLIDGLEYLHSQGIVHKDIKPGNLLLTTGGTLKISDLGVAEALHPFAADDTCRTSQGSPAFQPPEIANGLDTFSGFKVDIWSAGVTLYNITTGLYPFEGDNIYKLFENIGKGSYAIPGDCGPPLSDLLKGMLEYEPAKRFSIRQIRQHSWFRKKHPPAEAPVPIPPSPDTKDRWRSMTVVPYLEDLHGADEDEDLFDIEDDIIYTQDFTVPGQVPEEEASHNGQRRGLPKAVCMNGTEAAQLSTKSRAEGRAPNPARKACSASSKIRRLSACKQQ

COc1ccc2[nH]c3c4[nH]c5ccc(OC)cc5c4c4c(c3c2c1)C(=O)NC4=O  remaining binding (binding, competition with immobilised ligand; 1 µM): 99%
CC(C)S(=O)(=O)c1ccc2nccc(Nc3ccc4sc(C5CCCC5)nc4c3)c2c1  activity vs control (enzyme activity, inhibitor; 1 µM): 109%
C[C@H]1CC[C@H](n2c3cnccc3c3cnc(Nc4ccc5c(n4)CCN(C(=O)CO)C5)nc32)CC1  remaining binding (binding, competition with immobilised ligand; 1 µM): 71%
C=CC(=O)N1CCC([C@@H]2CCNc3c(C(N)=O)c(-c4ccc(Oc5ccccc5)cc4)nn32)CC1  inhibition (enzyme activity, inhibitor; 1 µM): 10%
C#Cc1cnc(Nc2ccnc(CO)c2)nc1Nc1ccccc1S(C)(=O)=NC#N (stereo not drawn)  remaining signal (cell-free assay; 1 µM): 45%
CCCCC(=O)Nc1ccc(-c2ccc3ncn(CCC)c(=O)c3c2)cn1  remaining binding (binding, competition with immobilised ligand; 0.5 µM): 84%
COc1ccc2oc(-c3ccc4nc(N)oc4c3)c/c(=N\c3ccccc3NC(=O)CCN)c2c1  remaining binding (binding; 1 µM): 99%
N#Cc1ccc(NC(=O)Nc2ccccc2)cc1  remaining binding (cell-free assay, competition with immobilised ligand; 25 µM): 85%
CO[C@@H]1[C@H](N(C)C(=O)c2ccccc2)C[C@H]2O[C@]1(C)n1c3ccccc3c3c4c(c5c6ccccc6n2c5c31)C(=O)NC4  inhibition (enzyme activity, inhibitor; 1 µM): 94%
